Source: ChEMBL document CHEMBL1122484, “An analysis of 1-(2-chloroethyl)-1-nitrosourea activity at the cellular level” (J Med Chem, 1983)
pEC50: −log10 of the molar value.

Tests used:
P388 [1] = test: Mean value for the exposure for P388 to the drug following a variety of treatment schedules at pH 7.4 and 37 degree; settings: Mus musculus, read-out: ED50 (the source's name)
[2] = Pharmacokinetic parameter k2 was determined; type: ADME
Procedure, shortened: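 First-order rate constant for chemical conversion of the parent nitrosourea to its active alkylating intermediate. Measured in aqueous buffer or human serum at pH 7.4 and 37 °C.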

[3] = Alkylating activity was determined; type: ADME
P388 [4] = test: Mean value for the exposure for P388 to the drug for a period of 60 min; type: functional; settings: Mus musculus, P388, 1 h; read-out: ED50 (the source's name)
Procedure, shortened: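 P388 mouse leukemia cells in log-phase suspension culture (Fischer's medium, 10% horse serum) at 1 × 10^6 cells/mL, exposed at 37 °C, pH 7.4, to graded initial drug concentrations (ethanol/water vehicle, <0.1% ethanol) in duplicate tubes for the stated period. Cells then diluted to 6.6 × 10^4 cells/mL in fresh medium, grown 48 h, Coulter counted; ED50 = dose giving 50% decrease in cell number versus untreated.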

[5] = Carbamoylating activity was determined; type: ADME

SMILES	pEC50 (P388 [1])	k2 [2] [min⁻¹]	Alkylating activity [3]	pEC50 (P388 [4])	Carbamoylating activity [5]
O=NN(CCCl)C(=O)NC1CCC(=O)NC1=O (stereo not given)	5.19	0.027	360	5.09	24
NC(=O)N(CCCl)N=O	5.24	0.53	1000	5.22	20
O=NN(CCCl)C(=O)NCCCl [CARMUSTINE]	5.20	0.014	260	4.88	70
O=NN(CCCl)C(=O)N[C@H]1C(O)O[C@H](CO)[C@@H](O)[C@@H]1O (stereo not given in full) [CHLOROZOTOCIN]	4.93	0.033	450	4.77	2
O=NN(CCCl)C(=O)NC1CCCCC1 [LOMUSTINE]	5.17	0.013	100	4.89	100
